High-throughput results as filed in PubChem BioAssay.
This is a sample that favours compounds with a hit; in the whole collection about 1.8% have one here.
M4 ag: human M4 muscarinic receptor agonists, primary screen, CHO-K1 cells, Fluo-8 calcium fluorescence; CHO-K1 hM4/Gqi5; vehicle 0%, full acetylcholine response 100%; activation, % at 3 µM; hit rate 0.14% among 360,000;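 active means activation above the run mean over all test wells plus 3 SD, cut at about 32% in these data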;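 further: peak over basal fluorescence ratio per well then scaled between controls; 0% = DMSO wells and 100% = acetylcholine at EC100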
CHRM5 PAM: human M5 muscarinic receptor positive allosteric modulators, primary screen, CHO-K1 cells, Fluo-8 calcium fluorescence. Muscarinic acetylcholine receptor M5 (Homo sapiens), P08912. CHO-K1 hM5, ACh EC20 PAM; 0% = ACh EC20, 100% = ACh EC100. activation, % at 3 µM. hit rate 0.3% among 360,000. AID 624038, 2012;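 active means activation above the run cutoff, the mean activation of all test compounds plus 3 SD, cut at about 18% in these data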
Target sequence (P08912 whole entry, looked up): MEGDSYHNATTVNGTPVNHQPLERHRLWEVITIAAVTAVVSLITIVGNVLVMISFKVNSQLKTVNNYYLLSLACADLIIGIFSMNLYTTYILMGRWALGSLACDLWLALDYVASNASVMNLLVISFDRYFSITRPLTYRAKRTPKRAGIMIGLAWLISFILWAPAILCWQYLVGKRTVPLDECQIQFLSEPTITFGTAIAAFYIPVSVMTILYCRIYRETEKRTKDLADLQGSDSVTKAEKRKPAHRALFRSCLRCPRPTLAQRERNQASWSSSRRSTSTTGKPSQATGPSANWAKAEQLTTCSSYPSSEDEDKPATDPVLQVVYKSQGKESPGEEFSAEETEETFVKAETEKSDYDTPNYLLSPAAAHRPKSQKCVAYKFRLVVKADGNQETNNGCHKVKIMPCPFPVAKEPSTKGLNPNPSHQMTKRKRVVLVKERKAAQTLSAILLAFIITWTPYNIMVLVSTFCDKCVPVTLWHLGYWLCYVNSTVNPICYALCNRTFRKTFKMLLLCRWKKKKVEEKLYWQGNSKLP
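Assay system: CHO-K1 hM5 cells / Incubation: Fluo-8 loading 80 min at 37 °C plus 30 min room temperature / Technique: Fluo-8 calcium dye fluorescence, kinetic read / Repeats: single replicate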
M4 PAM: human M4 muscarinic receptor positive allosteric modulators, primary screen, CHO-K1 cells, Fluo-8 calcium fluorescence; Muscarinic acetylcholine receptor M4 (Homo sapiens), P08173; CHO-K1 hM4/Gqi5, ACh EC20; 0% = ACh EC20, 100% = maximal ACh; activation, % at 3 µM; hit rate 0.4% among 360,000;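 active means activation above its plate's cutoff, the mean activation of sample wells plus 3 SD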
CHRM5 agonist: human M5 muscarinic receptor agonists, primary screen, CHO-K1 cells, Fluo-8 calcium fluorescence; Muscarinic acetylcholine receptor M5 (Homo sapiens), P08912; CHO-K1 hM5 cells; 0% DMSO wells, 100% maximal acetylcholine response; activation, % at 3 µM; hit rate 0.19% among 360,000;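 active means activation above the run's mean over test compounds plus 3 SD, cut at about 23% in these data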;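 further: signal is peak over basal fluorescence ratio across the kinetic read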
M5 antag: human M5 muscarinic receptor antagonists, primary screen, CHO cells, Fluo-8 calcium fluorescence | Muscarinic acetylcholine receptor M5 (Homo sapiens), P08912 | inhibition, % at 3 µM | hit rate 0.59% among 360,000 | CHO-hM5 cells, ACh EC80;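 active means inhibition above a per-plate cutoff, the mean of that plate's test compounds plus 3 SD, cut at about 27% in these data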;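 further: 0% = acetylcholine EC80 with DMSO and 100% = DMSO without agonist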
M4 antag: human M4 muscarinic receptor antagonists, primary screen, CHO cells, Fluo-8 calcium fluorescence; Muscarinic acetylcholine receptor M4 (Homo sapiens), P08173; CHO-hM4 cells, ACh EC80; inhibition, % at 3 µM; hit rate 0.73% among 360,000; AID 624125, 2012;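 active means inhibition above its plate's cutoff, the mean inhibition of sample wells plus 3 SD, cut at about 27% in these data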;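 further: 0% = acetylcholine EC80 with DMSO and 100% = DMSO without agonist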
Numbers without * were called inactive.

SMILES | M4 ag | CHRM5 PAM | M4 PAM | CHRM5 agonist | M5 antag | M4 antag
COc1ccc(-c2ccc(CN3C(C)C(=O)N(Cc4cn(CCC5OCCCO5)nn4)CCS3(=O)=O)cc2)cc1 (configuration not stated) | 19 | -3 | -3 | 3 | -4 | -8
Cc1ccc2cc3cc(C(=O)NCCN4CCOCC4)oc3nc2c1 | 3 | 21* | 12 | 2 | -13 | -6
OC[C@@H]1CN(Cc2ccc(F)cc2)C[C@H](n2cnc3c(Nc4ccccc4)ncnc32)O1 | 16 | -9 | -13 | 2 | 13 | -1
CC(=O)c1ccc(NC(=O)COc2ccc3c(c2)OCO3)cc1 | 2 | 0 | 5 | -1 | 3 | -4
CCCCn1cnc2c(cnn2-c2ccc(F)cc2)c1=O | 1 | -6 | -5 | 1 | 2 | 37*
c1csc(CNc2nc(NCC3CCCCC3)c3sccc3n2)c1 | 19 | -5 | -13 | 10 | 26 | 27*
Cc1ccc(NC(=O)C2CCCN(S(=O)(=O)c3cccc4nonc34)C2)cc1 (configuration not stated) | 1 | -5 | -6 | -2 | 29* | 2
Cc1c(Cl)cccc1NC(=O)CNc1cccc(C(F)(F)F)c1 | 3 | -3 | -2 | -1 | -6 | -16
CCOC(=O)c1sc(NC(=O)CSc2n[nH]c(-c3ccccc3)n2)c(C#N)c1C | 15 | -24 | -12 | 5 | 34* | 0
O=Cc1ccc(-n2cncn2)cc1 | 2 | -5 | -4 | -1 | 18 | 9
COc1ccc(Cc2nnc(SCC(=O)Nc3ccc(C)cc3)n(N)c2=O)cc1 | 4 | -33 | 5 | -10 | 101* | -12
CC(C)N1CCN(Cc2cc(F)ccc2-n2cccn2)CC1CCO (configuration not stated) | 0 | -5 | -1 | -6 | 7 | 7
Cc1nc(NC(=O)c2cnccn2)ccc1Br | 4 | 5 | 4 | 0 | 3 | -6
O=C(COC(=O)c1cccc(Br)c1)NC1CCCCCCC1 | 0 | -1 | -6 | -1 | -2 | 8
COc1ccc(NC2=CC(c3cccc(OC)c3)N(c3ccc(OC)cc3)C2=O)cc1 (configuration not stated) | 2 | -8 | 0 | 7 | 50* | 24
Cc1ccc(-c2csc(/C(C#N)=C/Nc3ccccc3SC(F)(F)F)n2)c(C)c1 | 1 | -4 | -7 | -1 | -3 | -3
Cn1c(SCC(=O)NC2CCCC2)nnc1-c1ccncc1 | 0 | -10 | 2 | -1 | -11 | -2
O=C(COC(=O)c1ccco1)NCCNC(=O)COC(=O)c1ccco1 | 0 | 8 | 19* | -1 | 6 | 14
COc1ccc(S(=O)(=O)N2CCN(C(=O)c3cc(C)on3)CC2)cc1 | 2 | 6 | 9 | -9 | 4 | -12
CC(C)(C)n1nnnc1C(c1cccs1)N1CCN(Cc2ccccc2)CC1 (configuration not stated) | 0 | -3 | -2 | -6 | 6 | 5
CCN(CC)CCC#CC(O)(c1ccccc1)c1ccccc1 | 0 | -18 | -18 | -8 | 99* | 84*
CO/N=C/c1ccc(N2CCN(C(=O)c3ccc(F)cc3)CC2)c([N+](=O)[O-])c1 | 24 | -11 | 57* | 10 | 7 | 56*
O=C1N[C@@H](c2ccccc2)COC(=O)[C@H](Cc2ccc(F)cc2)C/C=C\C[C@H]1CC(=O)N(CCO)Cc1ccccc1 | 1 | 18* | 0 | 3 | -5 | 1
O=C1CN(c2ccccc2Cl)C(=O)CN1c1ccccc1Cl | 0 | -2 | -4 | -3 | 6 | 10
CCNC(=O)C1(c2ccccc2)CCCC1 | 1 | 5 | 9 | 1 | -1 | 4
SMILES | M4 ag | CHRM5 PAM | M4 PAM | CHRM5 agonist | M5 antag | M4 antag
O=S(=O)(Nc1nc2ccccc2nc1NCCO)c1cccc(Cl)c1 | -2 | -3 | -14 | -4 | -4 | 29*
Cc1c(C)n(Cc2ccccc2)c2ncnc(Cl)c12 | 6 | -12 | -9 | 2 | 15 | 3
CCC(C)C(CO)NCCCn1ccc(NC(=O)OCc2ccccc2)nc1=O (configuration not stated) | 1 | 1 | 8 | -1 | -6 | -7
O=C(COC(=O)C1=COCCO1)NCc1ccc(Cl)cc1 | 1 | -2 | 4 | 0 | 2 | -16
COc1ccc(OC)c(CCNC(=O)c2ccc3c(c2)N(Cc2ccc(F)cc2)CCS3)c1 | 0 | -7 | -4 | -5 | 17 | 8
O=C(Cc1ccc(NC(=O)C2CCN(C(=O)c3ccccc3)CC2)cc1)Nc1cccc(C(=O)N2CCCC2)c1 | -1 | -5 | 8 | 2 | 18 | -7
O=C(CSc1nnnn1C1CC2CCC1C2)Nc1ccnc2ccccc12 (configuration not stated) | 15 | -16 | -16 | 10 | 32* | 25
Cc1nn(-c2ccccc2)c(C)c1C(=O)OCC(=O)N1c2ccccc2NC(=O)C1(C)C | 17 | -21 | -15 | 8 | 22 | 33*
COc1ccc(CN2CCCC(C(=O)c3ccc4c(c3)OCO4)C2)c(F)c1 (configuration not stated) | 4 | -14 | -14 | -10 | -2 | 61*
Cc1ccc(NC(=O)/C=C/c2ccco2)cc1S(=O)(=O)N1CCCCCC1 | 9 | -11 | -20 | -4 | 4 | 4
Cc1ccc(/C=N/N2CCN(Cc3ccc(Cl)cc3)CC2)o1 | 5 | -3 | -2 | -2 | 6 | 31*
Cc1ccc2cc(CN(c3ccccc3C)S(=O)(=O)c3ccccc3)c(=O)[nH]c2c1 | 0 | 0 | -2 | -2 | 11 | 8
Cc1cc(NC(=O)CN2C(=O)NC(C)(c3ccc(OC(F)F)cc3)C2=O)no1 (configuration not stated) | 10 | 2 | 10 | 19 | 7 | 6
CC(=O)Nc1ccc(NC(=O)c2ccccc2S(=O)(=O)c2ccc([N+](=O)[O-])cc2)cc1 | 2 | -1 | -4 | 0 | -3 | 0
Cc1ccc(C)c(Nc2nn3c(=O)c4ccc(C(=O)NCc5cccnc5)cc4nc3s2)c1 | -1 | -4 | -6 | -2 | 7 | 31*
CCOCc1nnc(NC(=O)c2cc(OC)c(OC)cc2[N+](=O)[O-])s1 | 2 | 10 | 22* | 3 | -15 | -3
Cc1cc(N2C(=O)C3C4C=CC(C4)C3C2=O)ccc1Br (configuration not stated) | 2 | 0 | -2 | -1 | -4 | -11
